Reference: ChEMBL document CHEMBL3588845, “Protozoan Parasite Growth Inhibitors Discovered by Cross-Screening Yield Potent Scaffolds for Lead Discovery” (J Med Chem, 2015)

Assays:
[1] = test system: Trypanosoma brucei; experiment: Antiparasite activity against Trypanosoma brucei 427 assessed as growth inhibition incubated for 48 hrs by PrestoBlue based fluorescence assay; format: functional, organism-based; settings: Trypanosoma brucei, 427, 48 h
[2] = test system: Trypanosoma cruzi; experiment: Antiparasite activity against Trypanosoma cruzi Tulahuen expressing beta-galactosidase assessed as growth inhibition incubated for 96 hrs by CPRG dye based assay; format: functional, organism-based
[3] = test system: Leishmania major; experiment: Antiparasite activity against Leishmania major promastigotes assessed as growth inhibition incubated for 44 hrs by alamar blue dye based fluorescence assay; format: functional, organism-based
[4] = test system: Leishmania major; experiment: Antiparasite activity against luciferase-expressing Leishmania major amastigotes isolated from infected in mouse RAW264.7 cells assessed as growth inhibition incubated for 96 hrs by luciferase reporter gene assay; format: functional, organism-based; settings: RAW264.7, 96 h
[5] = test system: Plasmodium falciparum; experiment: Antiparasite activity against Plasmodium falciparum D6 assessed as growth inhibition incubated for 72 hrs by SYBR green fluorescence assay; format: functional, organism-based; settings: D6, 72 h
[6] = Toxicity against human HepG2 cells incubated for 48 hrs by MTT assay; format: cell-based; settings: read-out: TC50
[7] = Protein binding in plasma (unknown origin) assessed as fraction unbound; format: ADME, cell-free
[8] = Aqueous solubility of the compound; format: physicochemical; settings: buffer
Method in brief: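 Aqueous solubility measured as thermodynamic solubility.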

[9] = test system: Plasmodium falciparum; experiment: Antiparasite activity against drug resistant Plasmodium falciparum W2 assessed as growth inhibition incubated for 72 hrs by SYBR green fluorescence assay; format: functional, organism-based; settings: W2, 72 h
[10] = test system: Plasmodium falciparum; experiment: Antiparasite activity against drug resistant Plasmodium falciparum C235 assessed as growth inhibition incubated for 72 hrs by SYBR green fluorescence assay; format: functional, organism-based; settings: C235, 72 h
[11] = test system: Trypanosoma brucei; experiment: Antiparasite activity against Trypanosoma brucei 427 assessed as growth inhibition at 5 uM incubated for 48 hrs by PrestoBlue based fluorescence assay; format: functional; settings: Trypanosoma brucei, 427, 48 h; read-out: GI
[12] = test system: Hepatocyte; experiment: Intrinsic clearance in rat hepatocytes assessed per 10^6 cells; format: ADME, cell-based

Structure (SMILES)	EC50 [1]	EC50 [2]	EC50 [3]	EC50 [4]	EC50 [5]	CC50 at 48 h [6]	Fu [7]	solubility [8]	EC50 [9]	EC50 [10]	inhibition of growth at 5 µM [11]	CLH [12]
Fc1cccc(COc2ccc(Nc3ncnc4ccc(-c5cccc(N6CCOCC6)c5)cc34)cc2Cl)c1	42 nM	1800 nM	3000 nM	8000 nM	230 nM	> 15000 nM	< 1%	< 1 µM				
CN1CCCN(S(=O)(=O)c2ccc(-c3ccc4nncc(Nc5ccc(OCc6cccc(F)c6)c(Cl)c5)c4c3)cc2)CC1	580 nM	2200 nM	4100 nM	1060 nM	27 nM	7300 nM			63 nM	19 nM		
CN1CCN(S(=O)(=O)c2ccc(-c3ccc4c(Nc5ccc(OCc6cccc(F)c6)c(Cl)c5)ccnc4c3)cc2)CC1	79 nM	730 nM	1000 nM	1600 nM	19 nM	> 4000 nM	< 1%		42 nM	39 nM		
Fc1cccc(COc2ccc(Nc3nccc4ccc(-c5cccc(N6CCOCC6)c5)cc34)cc2Cl)c1		> 50000 nM	> 15000 nM	6000 nM	2600 nM	> 28000 nM			19000 nM	6100 nM	0.1%	
Fc1cccc(COc2ccc(Nc3nccc4cc(-c5cccc(N6CCOCC6)c5)ccc34)cc2Cl)c1		> 50000 nM	> 15000 nM	2200 nM	2800 nM	> 28000 nM			19000 nM	4700 nM	12%	
CN1CCN(S(=O)(=O)c2ccc(-c3ccc4c(Nc5ccc(OCc6cccc(F)c6)c(Cl)c5)cnnc4c3)cc2)CC1	1000 nM	3100 nM	5700 nM	2000 nM	14 nM	> 15000 nM			55 nM	25 nM		
Fc1cccc(COc2ccc(Nc3nncc4ccc(-c5cccc(N6CCOCC6)c5)cc34)cc2Cl)c1	290 nM	> 50000 nM	> 15000 nM	1700 nM	110 nM	> 15000 nM			610 nM	400 nM		
Fc1cccc(COc2ccc(Nc3nncc4cc(-c5cccc(N6CCOCC6)c5)ccc34)cc2Cl)c1	1400 nM	> 50000 nM	> 15000 nM	2200 nM	240 nM	> 15000 nM			620 nM	340 nM		
O=S(=O)(c1ccc(-c2ccc3cnnc(Nc4ccc(OCc5ccccc5)c(Cl)c4)c3c2)cc1)N1CCOCC1	860 nM	> 50000 nM	> 3400 nM	> 4000 nM	540 nM	> 5200 nM			1700 nM	1200 nM		
O=S(=O)(c1ccc(-c2ccc3c(Nc4ccc(OCc5ccccc5)c(Cl)c4)nncc3c2)cc1)N1CCOCC1	990 nM	> 50000 nM	> 15000 nM	> 15000 nM	110 nM	> 15000 nM			350 nM	170 nM		
CN1CCN(S(=O)(=O)c2ccc(-c3ccc4cnnc(Nc5ccc(OCc6cccc(F)c6)c(Cl)c5)c4c3)cc2)CC1	2000 nM	> 50000 nM	> 3200 nM	> 4000 nM	130 nM	> 5000 nM			430 nM	380 nM		
CN1CCN(S(=O)(=O)c2ccc(-c3ccc4c(Nc5ccc(OCc6cccc(F)c6)c(Cl)c5)nncc4c3)cc2)CC1	1200 nM	18000 nM	1300 nM	> 15000 nM	45 nM	> 15000 nM			130 nM	76 nM		
CN1CCCN(S(=O)(=O)c2ccc(-c3ccc4cnnc(Nc5ccc(OCc6cccc(F)c6)c(Cl)c5)c4c3)cc2)CC1	620 nM	17000 nM	> 15000 nM	5600 nM	94 nM	14000 nM			250 nM	180 nM		
CN1CCCN(S(=O)(=O)c2ccc(-c3ccc4c(Nc5ccc(OCc6cccc(F)c6)c(Cl)c5)nncc4c3)cc2)CC1	510 nM	1300 nM	410 nM	1100 nM	29 nM	3400 nM			64 nM	45 nM		
N#Cc1cnc2ccc(-c3cccc(N4CCOCC4)c3)cc2c1Nc1ccc(OCc2cccc(F)c2)c(Cl)c1		> 50000 nM	> 15000 nM	> 15000 nM	480 nM	> 15000 nM			1000 nM	730 nM	49%	
N#Cc1cnc2ccc(-c3cccc(N4CCOCC4)c3)cc2c1Nc1ccc(OCc2ccccc2)c(Cl)c1	760 nM	> 50000 nM	> 15000 nM	> 15000 nM	970 nM	> 15000 nM			820 nM	970 nM		
N#Cc1cnc2ccc(-c3ccc(S(=O)(=O)N4CCOCC4)cc3)cc2c1Nc1ccc(OCc2cccc(F)c2)c(Cl)c1		> 50000 nM	> 15000 nM	> 15000 nM	160 nM	> 15000 nM			300 nM	240 nM	15%	
N#Cc1cnc2ccc(-c3ccc(S(=O)(=O)N4CCOCC4)cc3)cc2c1Nc1ccc(OCc2ccccc2)c(Cl)c1		> 50000 nM	> 15000 nM	> 15000 nM	280 nM	> 15000 nM			580 nM	410 nM	33%	
CN1CCN(S(=O)(=O)c2ccc(-c3ccc4ncc(C#N)c(Nc5ccc(OCc6cccc(F)c6)c(Cl)c5)c4c3)cc2)CC1	1100 nM	> 50000 nM	> 15000 nM	> 15000 nM	82 nM	> 15000 nM			200 nM	110 nM		
CN1CCN(S(=O)(=O)c2ccc(-c3ccc4ncc(C#N)c(Nc5ccc(OCc6ccccc6)c(Cl)c5)c4c3)cc2)CC1	1900 nM	> 50000 nM	4100 nM	> 15000 nM	210 nM	> 15000 nM			510 nM	260 nM		
CN1CCCN(S(=O)(=O)c2ccc(-c3ccc4ncc(C#N)c(Nc5ccc(OCc6cccc(F)c6)c(Cl)c5)c4c3)cc2)CC1	350 nM	90 nM	920 nM	1600 nM	47 nM	> 15000 nM	< 1%		100 nM	66 nM		37.95 µL/min
CN1CCCN(S(=O)(=O)c2ccc(-c3ccc4ncc(C#N)c(Nc5ccc(OCc6ccccc6)c(Cl)c5)c4c3)cc2)CC1	430 nM	950 nM	1600 nM	2300 nM	58 nM	13000 nM			84 nM	58 nM		
